Data from PMC3755765 (ChemMedChem, 2013).
Converted amounts (≈) assume the structure as drawn. “And” between values parts separate entries of the source, which are not always exact repeats. Equal entries are not always repeated. Where two headings read alike, the source gives them in different places.

Columns and labels:
T. gondii tachyzoites = assay: Parasite tissue culture assay: inhibition of T. gondii tachyzoites in HFF; format: cell-based, Toxoplasma gondii; conditions: for Activity in the parasite-based assay: T. gondii tachyzoites; for MIC50 / IC50: Toxoplasma gondii
TgENR = molecular target: T1, TgENR (Toxoplasma gondii, UniProt Q6UCJ9); assay: TgENR enzyme assay; format: biochemical; conditions: for Activity in the enzyme-based assay: purified TgENR; for inhibition at 1 µM: read-out: Cpd. conc. [1 μM]/% Inh.: percentage of inhibition of TgENR; for TgENR IC50 fold lower than that of analog 9c: 38 and 54 nM vs 130 nM
T1 sequence (Q6UCJ9 28-417): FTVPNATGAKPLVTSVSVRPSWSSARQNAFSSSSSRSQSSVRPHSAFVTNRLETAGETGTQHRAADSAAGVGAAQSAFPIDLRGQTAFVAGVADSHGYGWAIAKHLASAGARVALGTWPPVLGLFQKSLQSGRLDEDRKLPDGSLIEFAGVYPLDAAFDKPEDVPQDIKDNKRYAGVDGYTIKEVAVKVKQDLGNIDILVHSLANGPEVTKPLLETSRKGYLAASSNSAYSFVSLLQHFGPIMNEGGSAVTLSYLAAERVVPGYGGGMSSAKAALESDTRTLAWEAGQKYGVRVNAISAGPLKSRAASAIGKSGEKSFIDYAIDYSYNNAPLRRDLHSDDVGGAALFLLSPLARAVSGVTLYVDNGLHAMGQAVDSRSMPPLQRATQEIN

[1] = tested on: Human Foreskin Fibroblasts (HFF); assay: Toxicity for host cells; conditions: for Parasite tissue culture assay HFF (HFF toxicity): human foreskin fibroblasts, highest concentration tested 10 μM
[2] = tested on: P. falciparum strain D6 (CDC/Sierra Leone); assay: Malaria SYBR Green I-based fluorescence assay, strain D6; format: cell-based; conditions: Plasmodium falciparum, D6, 72 h, read-out: SYBR Green D6 IC50
Method in brief: (§1)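 Late-ring or early-trophozoite parasites at 0.3% starting parasitemia and 2% hematocrit were added to plates predosed with quadruplicate 12-point two-fold dilutions in DMSO (final […]), with mefloquine as reference. Plates were incubated 72 h at 37°C under 5% CO2/5% O2/90% N2, lysed with Tris/EDTA/Triton X/saponin buffer with SYBR Green I (final 10x), kept dark 24 h at RT, and read as RFU. A chloroquine batch control at 2000 ng/ml validated each run.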

[3] = tested on: P. falciparum strain TM91C235 (WRAIR, Thailand, chloroquine resistant); assay: Malaria SYBR Green I-based fluorescence assay, strain TM91C235; format: cell-based; conditions: Plasmodium falciparum, 72 h, read-out: SYBR Green C235 IC50
Method in brief: as §1

[4] = 72 h, read-out: Parasite tissue culture assay MIC50

| SMILES | Activity in the parasite-based assay (T. gondii tachyzoites) | MIC50 (T. gondii tachyzoites; [4]) | inhibition at 1 µM (TgENR) | Parasite tissue culture assay HFF (HFF toxicity) [1] | also measured |
| --- | --- | --- | --- | --- | --- |
| COc1cc(Cn2cc(CCO)nn2)ccc1Oc1ccc(Cl)cc1Cl [Compound 8d, 2-[1-[4-(2,4-Dichlorophenoxy)-3-methoxybenzyl]-1H-1,2,3-triazol-4-yl]ethanol] | lack of activity | > 10 µM | 12% | > 10 µM | Activity in the enzyme-based assay (TgENR): lack of activity |
| CCCCc1cn(Cc2ccc(Oc3ccc(Cl)cc3Cl)c(O)c2)nn1 [Compound 9a, 5-[(4-Butyl-1H-1,2,3-triazol-1-yl)methyl]-2-(2,4-dichlorophenoxy)phenol] | inactive | > 10 µM | 94% | > 10 µM | IC50 (TgENR): 0.038 µM; TgENR IC50 fold lower than that of analog 9c (TgENR): approximately 3 fold |
| Oc1cc(Cn2cc(-c3ccccc3)nn2)ccc1Oc1ccc(Cl)cc1Cl [Compound 9b, 2-(2,4-Dichlorophenoxy)-5-[(4-phenyl-1H-1,2,3-triazol-1-yl)methyl]phenol] | inactive | > 10 µM | 93% | > 10 µM | IC50 (TgENR): 0.054 µM; TgENR IC50 fold lower than that of analog 9c (TgENR): ~2 fold |
| Oc1cc(Cn2ccnn2)ccc1Oc1ccc(Cl)cc1Cl [Compound 9c, 2-(2,4-Dichlorophenoxy)-5-(1H-1,2,3-triazol-1-ylmethyl)phenol] | – | 10 µM (≈ 3.36 µg/mL) | 93% | >10 µM | IC50 (TgENR): 0.13 µM; IC50 [2]: 4.71 µM and 1.58 µg/mL; IC50 [3]: > 2 µg/mL |
| CCCCc1cn(Cc2ccc(Oc3ccc(Cl)cc3O)c(Cl)c2)nn1 [Compound 16a, 2-[4-[(4-Butyl-1H-1,2,3-triazol-1-yl)methyl]-2-chlorophenoxy]-5-chlorophenol] | – | 0.25 µM (≈ 0.0981 µg/mL) | 90% | >10 µM | IC50 (T. gondii tachyzoites; read-out: IC50 (MIC50) against Toxoplasma gondii tachyzoites): 0.25 µM; TgENR IC50 fold higher than that of 16c (TgENR; 43 vs 26 nM): 1.6 fold; Toxicity to the host cells [1]: without apparent toxicity to the host cells |
| Oc1cc(Cl)ccc1Oc1ccc(Cn2cc(-c3ccccc3)nn2)cc1Cl [Compound 16b, 5-Chloro-2-[2-chloro-4-[(4-phenyl-1H-1,2,3-triazol-1-yl)methyl]phenoxy]phenol] | activity comparable to or better than that of triclosan | 1 µM (≈ 0.412 µg/mL) | 82% | >10 µM | – |
| CCCCc1cc(-c2ccc(Oc3ccc(Cl)cc3Cl)c(O)c2)no1 [Compound 20a, 5-(5-Butyl-1,2-oxazol-3-yl)-2-(2,4-dichlorophenoxy)phenol] | completely inactive | > 10 µM | 59% | > 10 µM | Activity in the enzyme-based assay (TgENR): completely inactive |
| Oc1cc(-c2cc(-c3ccccc3)on2)ccc1Oc1ccc(Cl)cc1Cl [Compound 20b, 2-(2,4-Dichlorophenoxy)-5-(5-phenyl-1,2-oxazol-3-yl)phenol] | completely inactive | > 10 µM | 40% | > 10 µM | Activity in the enzyme-based assay (TgENR): completely inactive |
| C[Si](C)(C)c1cc(-c2ccc(Oc3ccc(Cl)cc3Cl)c(O)c2)no1 [Compound 20c, 2-(2,4-Dichlorophenoxy)-5-[5-(trimethylsilyl)-1,2-oxazol-3-yl]phenol] | – | 7 µM (≈ 2.76 µg/mL) | 25% | > 10 µM | – |
| CCCCc1cc(-c2ccc(Oc3ccc(Cl)cc3O)c(Cl)c2)no1 [Compound 24a, 2-[4-(5-Butyl-1,2-oxazol-3-yl)-2-chlorophenoxy]-5-chlorophenol] | – | 8 µM (≈ 3.03 µg/mL) | 92% | >10 µM | IC50 (TgENR): 0.018 µM |
| Oc1cc(Cl)ccc1Oc1ccc(-c2cc(-c3ccccc3)on2)cc1Cl [Compound 24b, 5-Chloro-2-[2-chloro-4-(5-phenyl-1,2-oxazol-3-yl)phenoxy]phenol] | – | 10 µM (≈ 3.98 µg/mL) | 88% | >10 µM | IC50 (TgENR): 0.028 µM |
| N#Cc1ccc(Oc2ccc(Cl)cc2Cl)c(O)c1 [Compound 27, 4-(2,4-Dichlorophenoxy)-3-hydroxybenzonitrile] | – | 2 µM (≈ 0.56 µg/mL) | 97% | > 10 µM | – |
| O=C(Nc1ccccc1)c1ccc(Oc2ccc(Cl)cc2Cl)c(O)c1 [Compound 30a, 4-(2,4-Dichlorophenoxy)-3-hydroxy-N-phenylbenzamide] | – | > 10 µM | 7% | >10 µM | IC50 [2]: > 2 µg/mL; IC50 [3]: > 2 µg/mL |
| CCCCN(CCCC)C(=O)c1ccc(Oc2ccc(Cl)cc2Cl)c(O)c1 [Compound 30b, 4-(2,4-Dichlorophenoxy)-3-hydroxy-N,N-dibutylbenzamide] | – | > 10 µM | 44% | >10 µM | IC50 [2]: 400 nM and 0.166 µg/mL; IC50 [3]: 600 nM and 0.247 µg/mL |
| O=C(c1ccc(Oc2ccc(Cl)cc2Cl)c(O)c1)N1CCOCC1 [Compound 30c, [4-(2,4-Dichlorophenoxy)-3-hydroxyphenyl](morpholin-4-yl)methanone] | – | > 10 µM | 43% | >10 µM | IC50 [2]: > 2 µg/mL; IC50 [3]: > 2 µg/mL |
| CCCCCCNC(=O)c1ccc(Oc2ccc(Cl)cc2Cl)c(O)c1 [Compound 30d, 4-(2,4-Dichlorophenoxy)-N-hexyl-3-hydroxybenzamide] | – | > 10 µM | 30% | >10 µM | IC50 [2]: > 2 µg/mL; IC50 [3]: > 2 µg/mL |
| Cc1cc(C(=O)NCc2ccc(Oc3ccc(Cl)cc3Cl)c(O)c2)no1 [Compound 33, N-[4-(2,4-Dichlorophenoxy)-3-hydroxybenzyl]-5-methyl-1,2-oxazole-3-carboxamide] | – | 10 µM (≈ 3.93 µg/mL) | 96% | – | – |
| Cc1cc(C(=O)NCc2ccc(Oc3ccc(Cl)cc3O)c(Cl)c2)no1 [Compound 37a, N-[3-Chloro-4-(4-chloro-2-hydroxyphenoxy)benzyl]-5-methyl-1,2-oxazole-3-carboxamide] | activity comparable to or better than that of triclosan | 5 µM (≈ 1.97 µg/mL) | 88% | – | – |
| O=C(NCc1ccc(Oc2ccc(Cl)cc2O)c(Cl)c1)c1cc(-c2ccccc2)on1 [Compound 37b, N-[3-Chloro-4-(4-chloro-2-hydroxyphenoxy)benzyl]-5-phenyl-1,2-oxazole-3-carboxamide] | – | > 10 µM | 80% | – | – |
| O=C(NCc1ccc(Oc2ccc(Cl)cc2O)c(Cl)c1)c1ccc2cc(O)ccc2c1 [Compound 37d, N-[3-Chloro-4-(4-chloro-2-hydroxyphenoxy)benzyl]-6-hydroxynaphthalene-2-carboxamide] | – | – | 89% | – | IC50 (T. gondii tachyzoites; [4]): > 10 µM; Activity in the enzyme-based assay (TgENR): Reasonable activity |
| Oc1cc(CNc2ccccc2)ccc1Oc1ccc(Cl)cc1Cl [Compound 39a, 2-(2,4-Dichlorophenoxy)-5-[(phenylamino)methyl]phenol] | – | 10 µM (≈ 3.6 µg/mL) | 96% | >10 µM | IC50 (TgENR): 0.13 µM; IC50 [2]: 4.56 µM and 1.64 µg/mL; IC50 [3]: > 2 µg/mL |
| CCCCCCNCc1ccc(Oc2ccc(Cl)cc2Cl)c(O)c1 [Compound 39c, 2-(2,4-Dichlorophenoxy)-5-[(hexylamino)methyl]phenol] | activity comparable to or better than that of triclosan | 3 µM (≈ 1.1 µg/mL) | 16% | – | Activity in the enzyme-based assay (TgENR): completely inactive; IC50 [2]: 2.75 µM and 0.857 µg/mL; IC50 [3]: > 2 µg/mL |
| CCCCCCNCc1ccc(Oc2ccc(Cl)cc2O)c(Cl)c1 [Compound 41a, 5-Chloro-2-[2-chloro-4-[(hexylamino)methyl]phenoxy]phenol] | activity comparable to or better than that of triclosan | 1 µM (≈ 0.368 µg/mL) | 25% | >10 µM | Activity in the enzyme-based assay (TgENR): completely inactive |
| Oc1cc(Cl)ccc1Oc1ccc(CNc2ccccc2)cc1Cl [Compound 41b, 5-Chloro-2-[2-chloro-4-[(phenylamino)methyl]phenoxy]phenol] | – | > 10 µM | 94% | >10 µM | – |
